Assay results taken from the array DNA melting data of Ke et al. (doi:10.1101/2024.01.08.574731).

Tests used:
[1] = melting temperature; fluorescence melt of hairpins on a sequencing array, two-state fit, raised by 9.35 °C to match UV melts; settings: sodium 0.088 M
Procedure, shortened: (§1)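 Cy3 signals were normalised both to pre-quench Cy3 and to control constructs. They came from library hairpins carrying annealed Cy3 and quencher oligos on a sequenced MiSeq flow cell, imaged in 50 mM Na-HEPES pH 8.0, 25 mM NaCl, in 2.5 °C steps up to 60 °C. Bootstrapped two-state fits gave melting temperature and folding enthalpy, and four replicates were combined by inverse variance. Fitted temperatures were then raised by 9.35 °C to match UV melts.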

[2] = folding enthalpy; higher = less favourable; fluorescence melt of hairpins on a sequencing array, two-state fit; settings: sodium 0.088 M
Procedure, shortened: as §1

Row | Sequence | Tm [1] | folding enthalpy [2]
1 | GTGTCTGCGAAAGCACAC (((..(((....)))))) | 43.8 °C | -14.6 kcal/mol
2 | GCGGTTTCGAAAGAACGC (((..(((....)))))) | 44.8 °C | -26.5 kcal/mol
3 | GAACCCCGAAAGGGTTC (((.(((....)))))) | 58.9 °C | -30.9 kcal/mol
4 | GCACCAGGAAACTGGCAC (..((((....))))..) | 23.9 °C | -11.6 kcal/mol
5 | GAGTGGACGAAAGTCCTC (((..(((....)))))) | 36 °C | -9.72 kcal/mol
6 | GCGTACGAAAGTACTCGC ((((((....)))..))) | 46.5 °C | -15.6 kcal/mol
7 | GATCACTAGGGTGATC ((((((....)))))) | 57.3 °C | -41.7 kcal/mol
8 | GCCGTAGGAAACCACGGC (((((.(....).))))) | 54.4 °C | -34.2 kcal/mol
9 | GATCGTCCGTACGATC ((((((....)))))) | 54.9 °C | -47.3 kcal/mol
10 | GCTGTGGCGAAAGCCAGC (((..(((....)))))) | 52.2 °C | -13.8 kcal/mol
11 | GCCTAGGGAAACCTAGAC (.(((((....))))).) | 35.4 °C | -19.6 kcal/mol
12 | GGGTTACGAAAGTACCCC (((.(((....))).))) | 52.1 °C | -22.9 kcal/mol
13 | GCTGTTGGAAACAGTAGC (((..((....))..))) | 41.6 °C | -11.9 kcal/mol
14 | GGGCAGCGAAAGCTACCC (((.(((....))).))) | 57.1 °C | -31.2 kcal/mol
15 | GGATAAGGAAACCTATCC (((((.(....).))))) | 33.5 °C | -30.3 kcal/mol
16 | GGGACCGAAAGGTTCCCC ((((((....)))..))) | 59.7 °C | -15.4 kcal/mol
17 | GATCGTCCGCACGATC ((((((....)))))) | 54.4 °C | -39.6 kcal/mol
18 | GCTTAGCGAAAGCGATGC ((.(.((....)).).)) | 59.5 °C | -18.6 kcal/mol
19 | GTAGGCGAAAGCCCGTAC ((((((....)))..))) | 31.1 °C | -8.97 kcal/mol
20 | CGCCAGCGGAAACGCGCG (((..(((....)))))) | 50.6 °C | -23.4 kcal/mol
21 | ACTCTGAAAAGAGT (((((....))))) | 43.4 °C | -17.4 kcal/mol
22 | GCGTACGCACGC ((((....)))) | 56.9 °C | -17.1 kcal/mol
23 | GTTCGGGGAAACTCGAGC (.(((.(....).))).) | 35.9 °C | -19.7 kcal/mol
24 | GCCCGGGGAAACCCGAGC ((.((((....)))).)) | 52.9 °C | -25.2 kcal/mol

Row | Sequence | Tm [1] | folding enthalpy [2]
25 | GCCCAGAAATGGGC (((((....))))) | 63.1 °C | -33.9 kcal/mol
26 | GTATGCCGAAAGGCCTAC (((.(((....))).))) | 45.5 °C | -12.1 kcal/mol
27 | GGACACGAAAGTGATCC ((((((....))).))) | 48.5 °C | -21.7 kcal/mol
28 | GATCCTACCCAGGATC ((((((....)))))) | 51.2 °C | -39.9 kcal/mol
29 | GACCCGGGAAACCGAGTC (((.(((....))).))) | 45.3 °C | -32.8 kcal/mol
30 | GATCCTTCGTAGGATC ((((((....)))))) | 53 °C | -33.7 kcal/mol
31 | GCTAGGGCGAAAGCCAGC (((..(((....)))))) | 48 °C | -15 kcal/mol
32 | GTTCTCCGAAAGGATAAC (((.(((....))).))) | 41.2 °C | -26.4 kcal/mol
33 | GATCCTGGACAGGATC ((((((....)))))) | 57.5 °C | -36.4 kcal/mol
34 | GATCCCGAGCGGGATC ((((((....)))))) | 61.6 °C | -40.5 kcal/mol
35 | GGTAAATCGAAAGATACC (((..(((....)))))) | 30.4 °C | -15.1 kcal/mol
36 | GTTGGGCGAAAGCCTAAC (((.(((....))).))) | 54.9 °C | -23.1 kcal/mol
37 | AAATGGAAACATTT (((((....))))) | 27.2 °C | -9.49 kcal/mol
38 | GGCATAGGAAACTGTGCC ((((.((....)).)))) | 53.7 °C | -45.3 kcal/mol
39 | GCCTGCTCGAAAGAGGGC (((..(((....)))))) | 44.5 °C | -15.7 kcal/mol
40 | GATTGCCGAAAGGCCATC (((.(((....))).))) | 40.9 °C | -16.6 kcal/mol
41 | GGCCCCCGAAAGGGTGCC (((.(((....))).))) | 64.5 °C | -27.9 kcal/mol
42 | GGTGACGGAAACGTCGTC (..((((....))))..) | 42 °C | -13.9 kcal/mol
43 | GGCGTTCGAAAGAAGGCC (((.(((....))).))) | 61.1 °C | -39.4 kcal/mol
44 | GGAGGCGAAAGCCCTTCC ((((((....)))..))) | 53.1 °C | -15.2 kcal/mol
45 | GGACGCGAAAGCGTCTCC ((((((....)))..))) | 62.5 °C | -6.35 kcal/mol
46 | GATCCACTGTGGATC ((((((...)))))) | 51.6 °C | -39.4 kcal/mol
47 | GACACCACGAAAGTGGTC (((..(((....)))))) | 39 °C | -6.51 kcal/mol
48 | GAGTACGAAAGTATGCTC ((((((....)))..))) | 31.5 °C | -20.8 kcal/mol

Row | Sequence | Tm [1] | folding enthalpy [2]
49 | GGTCGTGGAAACACAACC (((.(((....))).))) | 42.5 °C | -27.6 kcal/mol
50 | GATCTTGTACAAGATC ((((((....)))))) | 51.7 °C | -43.2 kcal/mol
51 | GATCCTGTGTAGGATC ((((((....)))))) | 52.3 °C | -31.5 kcal/mol
52 | GTAGGCGAAAGCCTTTAC ((((((....)))..))) | 24.7 °C | -8.65 kcal/mol
53 | GGTATCCGAAAGGAACC (((.(((....)))))) | 44.4 °C | -18.8 kcal/mol
54 | GGTTCCGAAAGGATGACC ((((((....)))..))) | 38.2 °C | -18.5 kcal/mol
55 | CGCTACGGAAACGTCGCG (((.(((....))).))) | 51.9 °C | -39.3 kcal/mol
56 | GCCCGACCGAAAGGTGGC (((..(((....)))))) | 51 °C | -17.1 kcal/mol
57 | GTCGAAGGAAACTTCGAC (((((((....))))))) | 62.2 °C | -48.6 kcal/mol
58 | GTGGCCGAAAGGCGTCAC ((((((....)))..))) | 43.5 °C | -12.2 kcal/mol
59 | GGAGGGAAACCTCC (((((....))))) | 54.7 °C | -26.3 kcal/mol
60 | CTGCAGAAATGCAG (((((....))))) | 53.4 °C | -21 kcal/mol
61 | GGAACACGAAAGTGGTCC (((.(((....))).))) | 60.7 °C | -31.7 kcal/mol
62 | GATCCAATACTGGATC ((((((....)))))) | 48.6 °C | -40 kcal/mol
63 | CTGGAGAAATCCAG (((((....))))) | 43.6 °C | -27.1 kcal/mol
64 | GCCCTTACGAAAGTAGGC (((..(((....)))))) | 39.1 °C | -20.6 kcal/mol
65 | GAAGCCGAAAGGCTATTC ((((((....)))..))) | 33.7 °C | -8.63 kcal/mol
66 | GGGTGGGGAAACCCGCCC (((.(((....))).))) | 67.3 °C | -33.6 kcal/mol
67 | GGCTCTGGAAACAGGGTC (.(.(((....))).).) | 37.5 °C | -29.6 kcal/mol
68 | GATCACAGTGGTGATC ((((((....)))))) | 56.5 °C | -50 kcal/mol
69 | GATCTACAAATAGATC ((((((....)))))) | 36.6 °C | -25.4 kcal/mol
70 | GGATGGAAACATCC (((((....))))) | 51.8 °C | -29.8 kcal/mol
71 | GTCGGGGGAAACCTCGGC (.((.((....)).)).) | 44.9 °C | -35.4 kcal/mol
72 | GCTTCCGAAAGGAGAAGC ((((((....)))..))) | 45.7 °C | -25.6 kcal/mol

Row | Sequence | Tm [1] | folding enthalpy [2]
73 | GATCCTTTTAAGGATC ((((((....)))))) | 57.9 °C | -36.6 kcal/mol
74 | GTAACTGGAAACGGTTAC (((((.(....).))))) | 44.1 °C | -32.6 kcal/mol
75 | GATCAGTTGACTGATC ((((((....)))))) | 53.5 °C | -37.3 kcal/mol
76 | GCTGATGGAAACATCGGC ((.((((....)))).)) | 54.1 °C | -43 kcal/mol
77 | GGCCATGCGAAAGCAGCC (((..(((....)))))) | 48.4 °C | -17.1 kcal/mol
78 | GCTTGTCGAAAGACGAGC (((.(((....))).))) | 61.3 °C | -36.9 kcal/mol
79 | GATCTTAATAAGATC ((((((...)))))) | 39.8 °C | -24.4 kcal/mol
80 | GATCCTTTCAGGATC ((((((...)))))) | 57.4 °C | -41.3 kcal/mol
81 | GTACTTCGAAAGAAATAC (((.(((....))).))) | 29.3 °C | -17.1 kcal/mol
82 | GATCGTGGAAACGCGATC (((((.(....).))))) | 55.6 °C | -39.9 kcal/mol
83 | GTCTGACGAAAGTCTGAC (((.(((....))).))) | 57.2 °C | -34 kcal/mol
84 | CGCGGACGGATCCGCG ((((((....)))))) | 68.7 °C | -28.8 kcal/mol
85 | CGCGGCCGGAAACGGGCG (((..(((....)))))) | 65.6 °C | -12.1 kcal/mol
86 | GCCGATACGAAAGTAGGC (((..(((....)))))) | 49.3 °C | -33 kcal/mol
87 | GATCTTTCAAAGATC ((((((...)))))) | 44.5 °C | -28.5 kcal/mol
88 | GCAGACGGAAACGTTTGC (((.(((....))).))) | 53.8 °C | -46.1 kcal/mol
89 | GGGGTCGAAAGACCACCC ((((((....)))..))) | 54.7 °C | -12.7 kcal/mol
90 | GTCATGAAAATGAC (((((....))))) | 50.1 °C | -27.1 kcal/mol
91 | GTCGTCGAAAGACGTGAC ((((((....)))..))) | 39.6 °C | -10.8 kcal/mol
92 | GCTCATCGAAAGATAAGC (((.(((....))).))) | 39.6 °C | -23.8 kcal/mol
93 | GCGTGATCACGC ((((....)))) | 59.1 °C | -35.6 kcal/mol
